Among all 2,500 compounds or so, about 1,200 (48%) were called active. So high a share suggests a set chosen from earlier hits. The list shows a part of the results. A number with no mark means an inactive call.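 The calls were made as follows: active = mean activation above the low control average plus 3 SD, as set in the primary screen (cut at about 12% in these data); inactive = the rest.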

The target in this experiment is Troponin I, cardiac muscle (Homo sapiens) + Troponin T, cardiac muscle (Homo sapiens) + Troponin C, slow skeletal and cardiac muscles (Homo sapiens) (UniProt P19429+P45379+P63316). Nature of the experiment: calcium sensitizers of cardiac thin filaments – biochemical, IANBD-TnC fluorescence, triplicate, confirmation (AID 504383).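 Also: 0% = DMSO at 0.472 mM calcium and 100% = DMSO at 2.9 mM calcium.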 The conditions noted are these: IANBD-labeled cardiac RTF, Ca2+ sensitivity fluorescence; at 7.2 µM; stronger effect = higher value; scaled from EC20 to saturating calcium; tested at EC20 calcium, 0.472 mM. Put shortly: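 material = labelled regulated thin filaments | probe or stimulus = Ca2+ 0.472 mM, EC20 level | dosing = single nominal compound dose of 7.2 µM | schedule = 15 min at 25 °C | signal = fluorescence intensity of labelled filaments | evaluation = fluorescence gain scaled between EC20 and EC100 calcium controls | benchmarks = low control EC20 calcium, high control EC100 calcium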
As for `COc1ccc(S(=O)(=O)N(CC(C)C)C2CCS(=O)(=O)C2)cc1OC` (centres undefined), the activation was 17.1% (active).
Consider `C#CCN1c2ccccc2Sc2cccnc21`, for which the activation is 13.6% (active).
With `O=C(/C=C/c1nc2ccccc2s1)N1CCCCCC1` the figure was 35% (active); with `CCOc1ccc(S(=O)(=O)n2ccnc2)c2ccccc12`, 12.2% (active); with `O=C(Oc1ccc2c(c1)O/C(=C\c1ccncc1)C2=O)c1ccccc1`, 104% (active).
Under `CC(Oc1ccc(F)cc1)C(=O)Nc1sc2c(c1C(=O)NCc1cccnc1)CCCC2` (centres undefined) stands 83.6% (active); under `CCCOc1ccc(C2C(C(=O)/C=C/c3ccco3)=C(O)C(=O)N2CCN2CCOCC2)cc1OC` (centres undefined), 14% (active).
With `COc1cccc2c1C(=O)c1c(O)c3c(c(O)c1C2=O)C[C@@](O)(C(=O)CO)C[C@@H]3OC1CC(N)C(O)C(C)O1` (some centres undefined) the figure was 9.17%; with `COc1ccc(CCC(=O)N2CCc3ccccc32)cc1`, 6.5%.
Take `CCn1c(C(C)NC(C)=O)nc2ccccc21` (centres undefined): the activation was 16.6% (active).
In the case of `O=C1/C(=C\c2c(NCCOCCO)nc3ccccn3c2=O)SC(=S)N1Cc1ccco1`, the activation was 92.6% (active).
As for `Cc1ccc(S(=O)(=O)Nc2ccc3ncccc3c2[N+](=O)[O-])cc1`, the activation is 11.6%.
With `Cc1ccc(CNC(=O)c2cccc3c2C(=O)c2ccc(N4CCCCC4)cc2S3(=O)=O)cc1` the figure was 6.7%; with `Cn1cc(/C=C/c2cc[n+](C)cc2)c2cc(F)ccc21`, 6.92%; with `CCOC(=O)c1[nH]cnc1C(=O)Nc1ccccn1`, 12.4% (active).
With `O=C(O)c1ncc(-c2ccccc2)cn1` the figure was 128% (active).
Under `CCOCCCNc1ccc(-c2ccccc2)nn1` stands 8.24%.
`COc1ccc(S(=O)(=O)Nc2cc(C)on2)cc1`: the activation is 57.2% (active).
Take `CCCCC(=O)Nc1ccc(C(=O)Nc2ccc(OC)cc2[N+](=O)[O-])cc1`: the activation is 13.3% (active).
Consider `CN1CC[C@@H]2C(=O)N3CCc4ccc(Br)cc4[C@@H]3C[C@@H]21`, for which the activation was 10.5%.
In the case of `O=C1c2cccc3c(N4CCCCC4)ccc(c23)C(=O)N1CCO`, the activation is 185% (active).
Take `CC(=O)c1cc(NC(=O)c2ccc(Cl)cc2)c(=O)oc1/C=C/N(C)C`: the activation was 5.44%.
Take `C/C(=N\Nc1ccc([N+](=O)[O-])cc1[N+](=O)[O-])c1cccnc1`: the activation was 17% (active).
As to `COc1ccc(/C=N/Nc2ncc(C(F)(F)F)cc2Cl)cc1OC`, the activation was -2.64%.
For the compound `COc1ccc2c(c1)cc(C(=O)N[C@@H](CCSC)C(=O)N1CCC[C@H]1C(=O)O)n2C`, the activation was 20.4% (active).
Consider `Cc1ccc(NC(=O)C(OC(=O)c2ccc(F)cc2)c2ccccc2)cc1Cl` (centres undefined), for which the activation was 8.32%.
In the case of `O=c1oc2cc(O)ccc2cc1-c1nc2c(s1)CCc1ccccc1-2`, the activation is 7.71%.
With `O=c1oc2ccccc2cc1-c1ccc(O)cc1O` the figure was 94.9% (active); with `Cc1ccccc1Cn1cccc1/C=C1/C(=N)N2C=CSC2=NC1=O`, 14.6% (active).
With `CCCNC(=O)C12CCC(C)(C(=O)C1Br)C2(C)C` (centres undefined), the activation is 12.4% (active).
Turning to `O=C1S/C(=C/c2ccc(N3CCOCC3)o2)C(=O)N1Cc1c(F)cccc1Cl`, the activation is 17.9% (active).
`CCCCN(C(=O)c1ccc([N+](=O)[O-])o1)c1c(N)n(CCCC)c(=O)[nH]c1=O`: the activation is 5.49%.
`COc1ccc(/C=C2\SC(=O)N(CCC(=O)N3CCN(C)CC3)C2=O)cc1`: the activation is 5.35%.
Under `CC(=O)Nc1ccc2nc3c(=O)n(C)c(=O)n(C)c3nc2c1` stands 18.8% (active); under `O=C(O)c1ccccc1C1=Nc2ccc(O)cc2Oc2cc(O)ccc21`, 5.85%; under `Cc1ccc2[nH]c(C)c(/C=C/c3cc[n+](C)cc3)c2c1`, 171% (active).
As for `C/C(=N/NS(=O)(=O)c1ccccc1)c1ccc(NC(=O)C2CC2)cc1`, the activation was 20.7% (active).
With `Cc1nnc(-c2ccccc2)c(=O)n1/N=C/c1c(O)ccc2ccccc12` the figure was 5.78%; with `c1ccc(-c2cn3nc4c(nc3n2)CCCC4)cc1`, 48.2% (active); with `Cc1ccc(-c2nc(N)sc2CC(=O)OCC(=O)NCCC(C)C)cc1`, 10.3%.
Take `O=C(CSc1nncc2ccccc12)Nc1ccc(F)cc1`: the activation is 170% (active).
Regarding `Cc1nc(NC(=O)c2ccccc2[N+](=O)[O-])sc1C(=O)N(C)C`, the activation is 11.2%.
Under `CC(C)(C)OC(=O)[C@H](Cc1ccccc1)NC(=O)c1nc[nH]c1C(=O)NCc1ccccc1` stands 25.1% (active); under `C[C@H]1COc2c(N3CCN(C)CC3)c(F)cc3c(=O)c(C(=O)O)cn1c23`, 6.23%.
Under `CC(/C=C/c1ccc(N(C)C)cc1)=N/N=C1/NC(=O)CC(C(=O)Nc2ccc(Cl)cc2)S1` (centres undefined) stands 14.4% (active); under `Nc1ccc2cc3[nH]c4cc(N)ccc4c3nc2c1`, 13.7% (active).
Take `CN1CC=C2C(C#N)=C(N)C(C#N)(C#N)[C@H](c3cccc(Cl)c3)C2C1` (some centres undefined): the activation was 24.5% (active).
Under `COc1cc2c(cc1OC)CN(Cc1cc(=O)oc3cc(C)c(C)cc13)CC2` stands -0.4%.
`NS(=O)(=O)c1ccc(NCc2c(F)cccc2Cl)cc1`: the activation is 45.6% (active).
Under `Cc1cccc(N2C(=O)c3cccc4c(N)ccc(c34)C2=O)c1` stands 0.54%.
On to `Cc1cc(C)n(-c2ccc(C(=O)O)cc2)n1`, for which the activation is 16.2% (active).
As for `NS(=O)(=O)c1cccc(NC(=O)CCc2ccc(S(=O)(=O)N3CCOCC3)cc2)c1`, the activation was 84.4% (active).
Consider `N#CC(C(=O)NCc1ccccc1)c1nc2ccccc2nc1N1CCCC1` (centres undefined), for which the activation is -1.52%.
In the case of `Cc1cc(NC(=O)CN2C(=O)[C@@H]3[C@H](C2=O)[C@@H]2C[C@H]3C(Br)C2Br)no1` (some centres undefined), the activation was 40% (active).
Under `C[C@H](CO)N1C[C@H](C)[C@@H](CN(C)Cc2ccncc2)Oc2c(NC(=O)c3ccncc3)cccc2C1=O` stands 16.5% (active); under `Cc1cc(C)n(NC(=S)NC2CCCCC2)c(=O)c1C#N`, 7.29%; under `O=C(NCc1ccco1)c1cccc2c1C(=O)c1ccc(N3CCC(Cc4ccccc4)CC3)cc1S2(=O)=O`, 63.9% (active).
With `O=C(/C=C/c1cccc(F)c1)Nc1cc(S(=O)(=O)N2CCOCC2)ccc1N1CCCC1` the figure was 9.19%.
With `COc1ccc(N2CCN(C(=O)Cn3nnc(-c4ccccc4N)n3)CC2)cc1`, the activation was 46.5% (active).
With `Cc1nc(C)c2c(c1C(F)(F)F)-c1ccccc1C2(F)F` the figure was 9.1%; with `Oc1[nH]c(=S)sc1/C=C1\C(c2ccccc2)=Nc2ccccc21`, 10%; with `CCOC(=O)c1cnc(SC)nc1Oc1cccc(NS(=O)(=O)c2ccc(Cl)cc2)c1`, 14.8% (active).
In the case of `CN1c2ccccc2C(O)=C(C(=S)Nc2ccc(F)c(Cl)c2)S1(=O)=O`, the activation is 54.4% (active).
Under `N#CC12COC3(CCCCC3C1(C#N)C#N)OC2=N` (centres undefined) stands 2.01%.
Turning to `CC(C)OC(=O)c1c2c(n3ccccc13)C(=O)c1ccccc1C2=O`, the activation is 9.36%.
Turning to `O=C(NC1CCCCC1)c1cc2nc3c(c(C(F)(F)F)n2n1)CCCC3`, the activation is 29.3% (active).
For the compound `CN(C)c1ccc(/C=C2\SC(=S)N(Nc3ncc(C(F)(F)F)cc3Cl)C2=O)cc1`, the activation was 7.16%.
With `COc1ccc(C2(CNC(C)=O)CCCC2)cc1OC` the figure was 3.15%; with `O=C(O)c1ccc(NC(=S)NC(=O)c2ccc(-c3ccccc3)cc2)cc1`, 78.4% (active).
With `COc1cccc(CNC(=O)C2CCCN(c3nc4ccccc4o3)C2)c1` (centres undefined) the figure was 1.39%; with `O=C(CSc1nc2cc(Cl)ccc2s1)c1cc2ccccc2o1`, 107% (active); with `CC(=O)n1c(C=Nc2ccc(Cl)cc2)c(O)c2ccccc21`, 10.7%.
Take `COc1ccc(N2C(=O)C3C(C2=O)C(C(=O)c2ccc(Cl)cc2)N2CCCC32)cc1` (centres undefined): the activation is 8.37%.
In the case of `COc1ccccc1C(=O)Oc1ccc2c(c1)O/C(=C\c1ccncc1)C2=O`, the activation was 31.6% (active).
For `C=CCN1C(=O)/C(=C\C=C2\N(C)c3ccccc3C2(C)C)SC1=S`, the activation is 3.44%.
As for `CC(O)Cc1cn([C@@H](CCCCN)C(=O)N2CCNCC2)nn1` (some centres undefined), the activation is 2.6%.
Under `CC(C)CCNC(=O)c1ccc2c(SCC(=O)O)c3c(nc2c1)CCC3` stands 35.4% (active).
With `COc1ccc(/C=C2\Oc3cc(OCC(N)=O)ccc3C2=O)cc1OC` the figure was 6.98%.
For the compound `CCN1CCN(Cc2c(O)ccc3c2O/C(=C\C=C\c2ccccc2OC)C3=O)CC1`, the activation was 8.36%.
Take `CCN1C(=S)SC(=O)C1=C1C=C(C)N(Cc2ccco2)C(C)=C1`: the activation is 8.86%.
With `O=S1(=O)CCOC[C@H](CC2CCCCC2)N1Cc1ccccc1`, the activation is 3.3%.
`Cc1ccccc1NC(=O)c1nnn(-c2ccc3c(c2)OCCO3)c1N`: the activation is 5.33%.
Under `Cc1c(C(=O)NCc2ccco2)cccc1[N+](=O)[O-]` stands 11.7% (active); under `COc1ccc(CN(Cc2cccn2C)S(=O)(=O)c2ccccc2)cc1`, 9.11%; under `CCCCc1ccc(NC(=O)c2cnccn2)cc1`, 22.1% (active).
Under `CC(=O)Nc1cc(C(=O)NCc2ccco2)ccc1Sc1ccc(F)cc1` stands 69.2% (active).
With `CC(C)N1CC=C2C(C#N)=C(N)C(C#N)(C#N)C(c3ccccc3)C2C1` (centres undefined) the figure was 6.28%; with `COC(=O)c1cc2c(cc1NC(=O)CSCCc1ccccn1)OCO2`, 7.4%; with `O=C(NCc1ccco1)C1CCC(N2C(=O)C3C4CCC(C4)C3C2=O)CC1` (centres undefined), 6.57%.
In the case of `Cc1ccccc1NS(=O)(=O)c1ccc(OCC(=O)N2CCCCC2)cc1`, the activation was 6.33%.
With `CCn1nc(-c2ccccc2)c2nc3ccccc3nc21` the figure was 26.2% (active); with `CN1CCN(c2ccc(-c3cccc(NC(=O)COc4ccccc4)c3)nn2)CC1`, 25% (active).
Under `Cn1nc(NC(=O)C2CCC2C(=O)O)c2c(F)cccc21` (centres undefined) stands 52.9% (active); under `CN1/C(=C\C=C(/C#N)C(=O)Nc2ccccc2F)C(C)(C)c2ccccc21`, 5.14%.
